# Compounds with a hit are over-represented: about 0.44% of the library has one in this group of screens.
# PglD inh = inhibitors of Campylobacter jejuni PglD acetyltransferase; inhibition, % at 12.5 µM; 0.098% of 360,000 active; purified PglD enzyme, DTNB colorimetric CoA detection; in the data active = inhibition above about 16%, passing the limit was not always enough
# FN deposition inh = fibronectin deposition inhibition. AH1F fibroblasts, Alexa488-fibronectin deposition fluorescence, overnight. inhibition, % at 12.6 µM. 0.086% of 350,000 active. AID 743247;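 active = mean inhibition across replicates of 30% or more, regardless of how many single replicates reach that level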;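 also: positive control wells lacked labelled fibronectin entirely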
#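 Assay system: AH1F fibroblast monolayer, labelled fibronectin deposition. Amount: 10000 cells per well. Also added: labelled fibronectin 24 nM. Compound: single-point pinned compound. Incubation: cell attachment 1 h, compound and FN exposure overnight. Detection: fluorescence after three HBSS washes, excitation 485 nm, emission 525 nm. Read-out: inhibition of fibronectin deposition signal.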
# RAD54 branch = RAD54 (human) branch migration inhibition | 0.14% of 360,000 active | inhibition, % at 10.4 µM | RAD54 Holliday junction branch migration, FAM/BHQ fluorescence | AID 602329;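 active = mean normalized replicate activity at least 40 and at least half of replicates scoring 40 or more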;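 also: 0% = median of neutral control wells and 100% = median of positive control wells; inhibitors cause a drop in the FAM fluorescence signal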
# PDI inh = blocks human protein disulfide isomerase activity; PDI insulin aggregation turbidity, A650, 90 min; 0.052% of 350,000 active; inhibition, % at 10 µM; AID 588391; P07237;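 active = mean inhibition across replicates of 30% or more, whatever share of single replicates reach that level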
# Target sequence (P07237 whole entry, looked up): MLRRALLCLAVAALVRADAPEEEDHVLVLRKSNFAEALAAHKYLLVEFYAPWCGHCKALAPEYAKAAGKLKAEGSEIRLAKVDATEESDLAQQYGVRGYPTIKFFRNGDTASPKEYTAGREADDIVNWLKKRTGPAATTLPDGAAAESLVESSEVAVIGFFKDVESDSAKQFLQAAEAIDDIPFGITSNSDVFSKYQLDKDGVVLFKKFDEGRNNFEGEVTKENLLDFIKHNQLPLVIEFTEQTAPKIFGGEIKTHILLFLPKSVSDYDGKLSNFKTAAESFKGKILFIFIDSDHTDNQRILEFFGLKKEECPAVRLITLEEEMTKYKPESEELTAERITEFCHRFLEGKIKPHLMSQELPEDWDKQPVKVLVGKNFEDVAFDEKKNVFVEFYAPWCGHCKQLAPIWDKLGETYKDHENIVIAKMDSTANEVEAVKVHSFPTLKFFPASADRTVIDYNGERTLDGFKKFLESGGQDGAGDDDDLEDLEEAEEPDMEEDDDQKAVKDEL
# ERp5 inh = inhibitors of human ERp5 | ERp5 insulin aggregation, absorbance 650 nm, 90 min | inhibition, % at 9.99 µM | 0.05% of 350,000 active | AID 651711;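 active = mean replicate inhibition above about 25%, with every replicate also reaching it, limit read from the data, passing the limit was not always enough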
# S100A4 inh HTS = inhibitors of human S100A4 binding to myosin IIA peptide; S100A4/TAMRA-MyoIIA peptide fluorescence polarization; inhibition, % at 10.7 µM; 0.14% of 360,000 active; AID 652163;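 active = mean inhibition of at least 70% across replicates, with every replicate also reaching that level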
# Target sequence (P26447 whole entry, looked up): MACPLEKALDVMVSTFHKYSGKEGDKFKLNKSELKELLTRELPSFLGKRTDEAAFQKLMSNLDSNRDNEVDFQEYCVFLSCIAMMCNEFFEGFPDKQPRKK
#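 System – human S100A4 monomer protein, biochemical binding assay · Buffer or medium – Calcium-containing HEPES buffer, pH 7.2 · Timing – 5 min between mix addition and reading · Also added – TAMRA-labelled myosin IIA heavy-chain peptide probe, 5 nM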
# Numbers without * were called inactive; · = no result given.
SMILES,PglD inh,FN deposition inh,RAD54 branch,PDI inh,ERp5 inh,S100A4 inh HTS
Cc1ccc(NC(=O)c2ccc([N+](=O)[O-])o2)c(C)c1,-2.4,·,6.7,8.8,2.5,-2.0
COc1ccccc1CN(C)c1ccc(S(=O)(=O)N2CCN(C)CC2)cn1,-2.5,11.8,15.2,23.9,31.5*,-2.0
O=[N+]([O-])c1c(Nc2ccc(O)cc2)cc(Cl)c2nonc12,6.9,53.9*,19.2,-2.7,-1.0,10.2
O=C(c1ccccc1)N1CC2(C1)[C@@H](c1ccccc1)[C@@H](CO)N2Cc1ccccn1,·,-17.1,·,·,0.4,10.9
COc1ccc2nc(C)cc(N/N=C/c3ccc(F)cc3)c2c1,-6.9,2.2,7.6,4.5,0.6,3.9
C[C@@H]1CN([C@H](C)CO)C(=O)Cc2cc(NS(=O)(=O)c3cn(C)cn3)ccc2O[C@@H]1CN(C)Cc1ccc(C(=O)Nc2ccccc2N)cc1,·,1.8,·,·,4.2,5.3
CC(C)C(c1nnnn1Cc1ccco1)N1CCN(c2nc3ccccc3s2)CC1 (stereo unspecified),0.8,39.1*,3.6,-13.5,·,·
O=C(N/N=C/c1ccc(N2CCOCC2)cc1)C1CC1,-1.8,4.9,2.2,37.9*,2.3,9.7
O=C(C[C@H]1C[C@H]2c3cc(NC(=O)CC4CC4)ccc3O[C@H]2[C@H](CO)O1)NCC(F)(F)F,-2.7,10.1,-2.3,·,-2.9,6.4
C[C@@H]1CN([C@H](C)CO)S(=O)(=O)c2ccc(C#CCN(C)C)cc2O[C@@H]1CN(C)CC1CC1,-1.6,0.4,-11.5,·,-0.2,96.4*
CCOC(=O)c1cnc2ccc(OCC)cc2c1NCCN1CCOCC1,-2.2,·,40.0,-20.6,-5.0,5.5
CC(=O)OCC1=C(C(=O)O)N2C(=O)C(NC(=O)Cn3nc(C(F)F)c(Cl)c3C)C2SC1 (stereo unspecified),-3.5,5.9,-12.7,7.0,2.7,2.3
COc1ccc(NC(=O)/C(Cl)=C(/Cl)S(=O)Cc2ccc(Cl)cc2)cn1 (stereo unspecified),·,55.3*,·,8.6,0.9,-8.8
COc1cccc2c1C(=O)c1c(O)c3c(c(O)c1C2=O)C[C@@](O)(C(=O)CO)C[C@@H]3OC1CC(N)C(O)C(C)O1 (stereo partly specified),·,-1.3,·,16.5,7.3,187.0*
C[C@@H]1CN([C@@H](C)CO)S(=O)(=O)c2ccc(C3=CCCC3)cc2O[C@H]1CN(C)CC1CCCC1,0.7,5.4,-3.8,·,6.6,2.7
C[C@@H]1CN([C@H](C)CO)C(=O)c2cc(NC(=O)C3CC3)ccc2O[C@@H]1CN(C)C(=O)Nc1ccc2c(c1)OCO2,3.9,·,-0.6,·,3.4,102.9*
CC1=CC(=O)C=C(C)C1=NOC(=O)/C=C\c1ccccc1,·,-9.8,·,-8.9,3.3,-2.3
O=C(C[C@@H]1CC[C@H]2[C@@H](COC[C@H](O)CN2Cc2cccc(Cl)c2)O1)Nc1nccs1,1.3,-3.9,1.4,·,-2.0,-5.3
CN1CCN(C(=O)C[C@@H]2C[C@@H]3c4cc(NC(=O)C5CCOCC5)ccc4O[C@@H]3[C@H](CO)O2)CC1,0.0,5.6,-1.0,·,36.9*,1.5
COc1ccc(OC)c(NC(=O)N2CCCc3ccccc32)c1,4.8,8.2,-3.6,3.2,4.7,1.6
COc1ccc(NC(=O)N(C)C[C@H]2Oc3ccc(NS(=O)(=O)c4ccc(Cl)cc4)cc3CC(=O)N([C@H](C)CO)C[C@@H]2C)cc1,-2.2,·,1.2,·,-5.3,-3.4
COc1cc(C(=O)NCc2ccco2)cc(OC)c1OC,·,-8.4,·,-0.1,·,·
O=C(C[C@@H]1CC[C@H](NC(=O)Nc2ccccc2F)[C@@H](CO)O1)NCc1ccc(-c2ccccc2)cc1,·,·,·,·,-8.7,4.2
CN1c2ccc(C3=CCCCC3)cc2[C@H]2[C@H](CCN2C(=O)C2CC2)[C@@H]1CO,·,·,·,·,-2.5,14.2
COc1ccc(-c2nc(NCCCN(C)C)c3ccccc3n2)cc1,-2.0,-1.2,90.5*,-8.0,-4.5,-4.8
SMILES,PglD inh,FN deposition inh,RAD54 branch,PDI inh,ERp5 inh,S100A4 inh HTS
CC(C)CC#Cc1cnc2c(c1)C(=O)N([C@H](C)CO)C[C@H](C)[C@H](CN(C)Cc1ccccc1C(=O)O)O2,-1.2,-0.9,-4.4,·,37.4*,-3.6
Cc1cccc(/C=C/C(=O)c2ccc([N+](=O)[O-])o2)c1,1.9,64.5*,-7.0,1.4,0.0,8.9
CC(=O)OCC1=C(C(=O)O)N2C(=O)C(NC(=O)CCn3nc(C)c(Cl)c3C)C2SC1 (stereo unspecified),·,32.9*,·,1.9,12.1,-4.7
O=C(Nc1ccc(F)cc1)N[C@@H]1C[C@@H]2O[C@H](CO)CC[C@@H]2O[C@@H]1CCc1ccc(-c2ccccc2)cc1,·,·,·,·,1.1,4.7
Cn1c(=O)c2sccc2n2c(CCCC(=O)N3CCN(c4ccccn4)CC3)nnc12,3.2,-6.9,-5.1,-5.0,-2.7,111.1*
O=C1C=CC(=O)N1CCCCCCN1C(=O)C=CC1=O,·,47.6*,·,·,·,·
CC(C)C#Cc1ccc2c(c1)O[C@@H](CN(C)C(=O)C1CC1)[C@@H](C)CN([C@@H](C)CO)S2(=O)=O,-0.1,·,-1.6,·,61.1*,-4.6
O=C(c1ccccc1)N1CC2(C1)[C@H](c1ccccc1)[C@@H](CO)N2Cc1ccccn1,·,-4.4,·,·,0.4,106.6*
COc1ccc(C[C@@H]2OC3(C=CC(=O)C=C3)O[C@H]2Cc2ccc(OC)cc2)cc1,·,·,·,66.5*,·,·
COc1cccc(NC(=O)N[C@H]2C=C[C@H](CC(=O)N3CCN(C)CC3)O[C@H]2CO)c1,·,·,·,·,-5.2,-3.6
CCOC(=O)c1c(CN2CCN(C)CC2)n(-c2ccccc2)c2cc(Br)c(O)cc12,·,-6.1,·,14.1,-2.1,-4.8
COc1ccc(/C=N/Nc2cc(C)nc3c(C)cccc23)cc1,-5.0,5.5,61.0*,9.3,3.7,-4.0
CCCNC(=O)N[C@H]1C=C[C@@H](CC(=O)N2CCN(C)CC2)O[C@@H]1CO,-0.8,-9.9,-12.7,·,0.4,124.9*
CC(=O)Nc1ccc2c(c1)C(=O)N(C)[C@@H]1CC[C@@H](CC(=O)NCC3CC3)O[C@H]1CO2,0.2,-15.4,-8.2,·,70.9*,9.8
C[C@@H]1CCCCO[C@@H](CN(C)Cc2ccncc2)[C@H](C)CN([C@@H](C)CO)C(=O)c2cc(NC(=O)CCC(F)(F)F)ccc2O1,1.5,·,-3.3,·,-5.7,-21.2
CCCC(=O)N1CC2(CCN(C(=O)NC(C)C)CC2)c2c([nH]c3cc(OC)ccc23)[C@@H]1CO,·,·,·,·,0.5,-6.5
Cc1ccccc1S(=O)(=O)NCC[C@H]1CC[C@@H](NC(=O)C2CC2)[C@H](CO)O1,-1.3,-14.3,0.5,·,0.8,31.2
CCCNC(=O)N1CC2(C1)CN(C(=O)c1ccncc1)[C@H](CO)c1[nH]c3cc(OC)ccc3c12,·,·,·,·,0.5,25.4
CN1c2ccc(-c3ccccc3)cc2[C@@H]2[C@@H](CCN2C(=O)c2cccc(F)c2)[C@@H]1CO,1.9,-1.5,-9.4,·,-1.6,130.2*
COc1ccc(C[C@@H]2CN3C(=NC[C@@H]3Cc3ccc(O)cc3)N2C[C@H](C)NC(=O)CCC2CCCCC2)cc1,-0.8,·,10.6,40.4*,·,·
CCCN1[C@H](CO)[C@H](c2ccc(C3=CCCCC3)cc2)[C@@H]1CNS(C)(=O)=O,·,-10.1,·,·,3.8,80.3*
CN(C)CCOc1ccc2c(c1)C(=O)C(=Cc1ncc([N+](=O)[O-])n1C)C2,-2.5,6.1,61.5*,-3.5,24.1,13.8
O=C1C=C(N2CCOCC2)c2cccc3cccc1c23,0.4,2.8,1.0,7.9,9.9,83.2*
O=c1c2ccccc2sn1-c1ccc(S(=O)(=O)N2CCCCC2)cc1,-2.7,·,11.8,7.8,·,·

# Source: PubChem BioAssay (Broad Institute)
